Results reported in ChEMBL document CHEMBL3272087, “Antifertility agents. 12. Structure-activity relationship of 3,4-diphenylchromenes and -chromans” (1976).
Calls of active or inactive are those of the source. The calls are words filed in the database; no cut-off is given here.

These compounds were tested on Rattus norvegicus (assay: Estrogenic activity in immature female rat assessed as vaginal opening at 5 mg/kg, po bid for 3 days). Settings: not given.
Assay type: functional, organism-based
Set-up: dose 5 mg/kg
Procedure, shortened: (§1)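 Immature female rats, 25-30 g, scored for presence or absence of vaginal opening. Failure to induce opening was taken as complete absence of estrogenic activity.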
In the case of `COc1ccc2c(c1)OC[C@H](c1ccccc1)[C@@H]2c1ccc(OCCN2CCCC2)cc1` (relative stereo), the Activity is reported as “Active”.

What follows are compounds tested on Rattus norvegicus (assay: Estrogenic activity in immature female rat assessed as diestrus smear with leukocytes at 10 mg/kg, po bid for 3 days). Settings: not given.
Assay type: functional, organism-based
Set-up: dose 10 mg/kg
Procedure, shortened: (§2)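 Immature female rats, 25-30 g. Vaginal smear scored as + (leucocytes with epithelial cells), ++ (proestrus, nucleated or nucleated plus cornified cells) or +++ (estrus, cornified cells only). Estrone used as standard.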
With `CCC1(CC)Oc2cc(OC)ccc2C(c2ccc(O)cc2)=C1c1ccccc1` the Activity was “Active”.
`COc1ccc2c(c1)OCC(c1ccccc1)=C2c1ccc(OCCN2CCCC2)cc1` was tested, and the Activity was “Active”.
With `CCC1(CC)Oc2cc(OC)ccc2C(c2ccc(OCCN3CCCC3)cc2)=C1c1ccccc1.Cl` the Activity was “Active”.

These compounds were tested on Rattus norvegicus (assay: Antifertility activity in pregnant female albino rat assessed as implantation in both uterine horns on day 10 of pregnancy at 20 mg/kg/day, po for 5 days). Settings: not given.
Assay type: functional, organism-based
Procedure, shortened: (§3)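 Mated rats of proven fertility; day 1 = sperm-positive vaginal smear. Compound macerated with gum acacia, given orally days 1-5, five animals per group; initial dose 20 mg/kg/day unless stated otherwise. Uterine horns examined on day 10; scored positive only when implantations totally absent in both horns.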
For `CC1(C)Oc2ccccc2C(c2ccc(O)cc2)=C1c1ccccc1`, the Activity was “inactive”.
With `CCC1(CC)Oc2cc(OC)ccc2C(c2ccc(O)cc2)=C1c1ccccc1` the Activity was “inactive”.
In the case of `Cc1ccc2c(c1)[C@H](c1ccccc1)[C@@H](c1ccccc1)CO2` (relative stereo), the Activity is reported as “inactive”.
For `COc1ccc2c(c1)OC(C)(C)[C@H](c1ccccc1)[C@H]2c1ccc(O)cc1` (relative stereo), the Activity was “inactive”.
For `COc1ccc(C2=C(c3ccc(OC)cc3)C(C)(C)Oc3cc(OC)ccc32)cc1`, the Activity was “inactive”.
For `COc1ccc2c(c1)OC(C)(C)[C@H](c1ccccc1)[C@@H]2c1ccc(O)cc1` (relative stereo), the Activity was “inactive”.
For `COc1ccc2c(c1)OC(C)(C)[C@@H](c1ccccc1)[C@H]2c1ccc(OCCN2CCCC2)cc1`, the Activity was “inactive”.
With `COc1ccc2c(c1)OC(C)(C)C(c1ccccc1)=C2c1ccc(O)cc1` the Activity was “inactive”.
In the case of `CCC1(CC)Oc2cc(OC)ccc2[C@@H](c2ccc(OCCN3CCCC3)cc2)[C@H]1c1ccccc1`, the Activity is reported as “inactive”.
In the case of `COc1ccc2c(c1)OC(C)(C)C(c1ccc(Cl)cc1)=C2c1ccc(O)cc1`, the Activity is reported as “inactive”.
`COc1ccc(C2=C(c3ccccc3)C(C)(C)Oc3cc(O)ccc32)cc1` was tested, and the Activity was “inactive”.
`CCC1(CC)Oc2cc(OC)ccc2[C@@H](c2ccc(O)cc2)[C@H]1c1ccccc1` (relative stereo) was tested, and the Activity was “inactive”.
For `Cc1ccc2c(c1)[C@@H](c1ccccc1)[C@@H](c1ccccc1)CO2` (relative stereo), the Activity was “inactive”.

Each compound was assayed on Rattus norvegicus (assay: Estrogenic activity in immature female rat assessed as diestrus smear with leukocytes and mixture of leukocytes,epithelial cells at 10 mg/kg, po bid for 3 days). Settings: not given.
Assay type: functional, organism-based
Set-up: dose 10 mg/kg
Procedure, shortened: as §2
In the case of `CCN(CC)CCOc1ccc(C2=C(c3ccccc3)C(C)(C)Oc3cc(OC)ccc32)cc1.Cl`, the Activity is reported as “Active”.
With `COc1ccc2c(c1)OC[C@H](c1ccccc1)[C@H]2c1ccc(OCCN2CCCC2)cc1` (relative stereo) the Activity was “Active”.

Each compound was assayed on Rattus norvegicus (assay: Estrogenic activity in immature female rat assessed as diestrus smear with leukocytes and proestrus smear with nucleated and cornified cells at 5 mg/kg, po bid for 3 days). Settings: not given.
Assay type: functional, organism-based
Set-up: dose 5 mg/kg
Procedure, shortened: as §2
With `COc1ccc2c(c1)OC[C@H](c1ccccc1)[C@@H]2c1ccc(OCCN2CCCC2)cc1` (relative stereo) the Activity was “Active”.

What follows are compounds tested on Rattus norvegicus (assay: Estrogenic activity in immature female rat assessed as vaginal opening at 10 mg/kg, po bid for 3 days). Settings: not given.
Assay type: functional, organism-based
Set-up: dose 10 mg/kg
Procedure, shortened: as §1
For `CCC1(CC)Oc2cc(OC)ccc2[C@H](c2ccc(OCCN3CCCC3)cc2)[C@H]1c1ccccc1`, the Activity was “Active”.
`CCC1(CC)Oc2cc(OC)ccc2C(c2ccc(O)cc2)=C1c1ccccc1` was tested, and the Activity was “Active”.
In the case of `CCN(CC)CCOc1ccc(C2=C(c3ccccc3)C(C)(C)Oc3cc(OC)ccc32)cc1.Cl`, the Activity is reported as “Active”.
With `COc1ccc2c(c1)OCC(c1ccccc1)=C2c1ccc(OCCN2CCCC2)cc1` the Activity was “Active”.
With `COc1ccc2c(c1)OC[C@H](c1ccccc1)[C@@H]2c1ccc(OCCN2CCCC2)cc1` (relative stereo) the Activity was “Active”.
In the case of `CCC1(CC)Oc2cc(OC)ccc2C(c2ccc(OCCN3CCCC3)cc2)=C1c1ccccc1.Cl`, the Activity is reported as “Active”.
With `COc1ccc2c(c1)OC(C)(C)C(c1ccccc1)=C2c1ccc(O)cc1` the Activity was “Active”.
In the case of `COc1ccc2c(c1)OC(C)(C)[C@@H](c1ccccc1)[C@@H]2c1ccc(OCCN2CCCC2)cc1` [LEVORMELOXIFENE], the Activity is reported as “Active”.
`COc1ccc2c(c1)OC[C@H](c1ccccc1)[C@H]2c1ccc(OCCN2CCCC2)cc1` (relative stereo) was tested, and the Activity was “Active”.

Each compound was assayed on Rattus norvegicus (assay: Estrogenic activity in immature female rat assessed as mixture of leukocytes, epithelial cells and proestrus smear with nucleated and cornified cells at 10 mg/kg, po bid for 3 days). Settings: Epithelial cell.
Assay type: functional, organism-based
Set-up: dose 10 mg/kg
Procedure, shortened: as §2
With `COc1ccc2c(c1)OC(C)(C)C(c1ccccc1)=C2c1ccc(O)cc1` the Activity was “Active”.

Each compound was assayed on Rattus norvegicus (assay: Estrogenic activity in immature female rat assessed as mixture of leukocytes and epithelial cells at 10 mg/kg, po bid for 3 days). Settings: Epithelial cell.
Assay type: functional, organism-based
Set-up: dose 10 mg/kg
Procedure, shortened: as §2
With `COc1ccc2c(c1)OC[C@H](c1ccccc1)[C@@H]2c1ccc(OCCN2CCCC2)cc1` (relative stereo) the Activity was “Active”.

Each compound was assayed on Rattus norvegicus (assay: Estrogenic activity in immature female rat assessed as mixture of leukocytes,epithelial cells and estrus smear with cornified cells at 10 mg/kg, po bid for 3 days). Settings: not given.
Assay type: functional, organism-based
Set-up: dose 10 mg/kg
Procedure, shortened: as §2
In the case of `CCC1(CC)Oc2cc(OC)ccc2[C@H](c2ccc(OCCN3CCCC3)cc2)[C@H]1c1ccccc1`, the Activity is reported as “Active”.
For `COc1ccc2c(c1)OC(C)(C)[C@@H](c1ccccc1)[C@@H]2c1ccc(OCCN2CCCC2)cc1` [LEVORMELOXIFENE], the Activity was “Active”.

Each compound was assayed on Rattus norvegicus (assay: Estrogenic activity in immature female rat assessed as uterine weight on day 4 at 10 mg/kg, po bid for 3 days (reference value: 13.6 +/- 0.8 mg)). Settings: not given.
Assay type: functional
`CCC1(CC)Oc2cc(OC)ccc2[C@H](c2ccc(OCCN3CCCC3)cc2)[C@H]1c1ccccc1` was tested, and the Activity was 46.6 mg.
`CCC1(CC)Oc2cc(OC)ccc2C(c2ccc(O)cc2)=C1c1ccccc1` showed an Activity of 39.2 mg.
`CCN(CC)CCOc1ccc(C2=C(c3ccccc3)C(C)(C)Oc3cc(OC)ccc32)cc1.Cl` gave an Activity of 42 mg.
With `COc1ccc2c(c1)OC(C)(C)[C@@H](c1ccccc1)[C@H]2c1ccc(OCCN2CCCC2)cc1` the Activity was 20.5 mg.
With `COc1ccc2c(c1)OCC(c1ccccc1)=C2c1ccc(OCCN2CCCC2)cc1` the Activity was 37.4 mg.
`COc1ccc2c(c1)OC[C@H](c1ccccc1)[C@@H]2c1ccc(OCCN2CCCC2)cc1` (relative stereo) gave an Activity of 50.6 mg.
With `CCC1(CC)Oc2cc(OC)ccc2C(c2ccc(OCCN3CCCC3)cc2)=C1c1ccccc1.Cl` the Activity was 35.4 mg.
With `COc1ccc2c(c1)OC(C)(C)C(c1ccccc1)=C2c1ccc(O)cc1` the Activity was 49.2 mg.
In the case of `CCC1(CC)Oc2cc(OC)ccc2[C@@H](c2ccc(OCCN3CCCC3)cc2)[C@H]1c1ccccc1`, the Activity is reported as 16.5 mg.
`CCC1(CC)Oc2cc(OC)ccc2[C@@H](c2ccc(O)cc2)[C@H]1c1ccccc1` (relative stereo) was tested, and the Activity was 14.6 mg.
In the case of `COc1ccc2c(c1)OC(C)(C)[C@@H](c1ccccc1)[C@@H]2c1ccc(OCCN2CCCC2)cc1` [LEVORMELOXIFENE], the Activity is reported as 48.3 mg.
`COc1ccc2c(c1)OC[C@H](c1ccccc1)[C@H]2c1ccc(OCCN2CCCC2)cc1` (relative stereo) showed an Activity of 48.3 mg.

The compounds below were run on Rattus norvegicus (assay: Estrogenic activity in immature female rat assessed as uterine weight on day 4 at 5 mg/kg, po bid for 3 days (reference value: 13.6 +/- 0.8 mg)). Settings: not given.
Assay type: functional
Work on `COc1ccc2c(c1)OC[C@H](c1ccccc1)[C@@H]2c1ccc(OCCN2CCCC2)cc1` (relative stereo) yielded an Activity of 43.7 mg.

These compounds were tested on Rattus norvegicus (assay: Antifertility activity in po dosed pregnant female albino rat assessed as absence of implantation in both uterine horns on day 10 of pregnancy compound administered for 5 days). Settings: not given.
Assay type: functional
Procedure, shortened: as §3
Work on `CCC1(CC)Oc2cc(OC)ccc2[C@H](c2ccc(OCCN3CCCC3)cc2)[C@H]1c1ccccc1` yielded an ED100 of 5 mg/kg.
For `CCN(CC)CCOc1ccc(C2=C(c3ccccc3)C(C)(C)Oc3cc(OC)ccc32)cc1.Cl`, the ED100 was 10 mg/kg.
`COc1ccc2c(c1)OC(C)(C)C(c1ccccc1)=C2c1ccc(OCCN2CCCC2)cc1.Cl` gave an ED100 of 5 mg/kg.
For `COc1ccc2c(c1)OC(C)(C)C(c1ccc(Cl)cc1)=C2c1ccc(OCCN2CCCC2)cc1.Cl`, the ED100 was 5 mg/kg.
For `CC1(C)Oc2ccccc2C(c2ccc(OCCN3CCCC3)cc2)=C1c1ccccc1.Cl`, the ED100 was 10 mg/kg.
`COc1ccc2c(c1)OCC(c1ccccc1)=C2c1ccc(OCCN2CCCC2)cc1` showed an ED100 of 0.15 mg/kg.
`COc1ccc2c(c1)OC[C@H](c1ccccc1)[C@@H]2c1ccc(OCCN2CCCC2)cc1` (relative stereo) gave an ED100 of 1 mg/kg.
In the case of `COc1ccc(C2=C(c3ccccc3)C(C)(C)Oc3cc(OCCN4CCCC4)ccc32)cc1.Cl`, the ED100 is reported as 10 mg/kg.
`CCC1(CC)Oc2cc(OC)ccc2C(c2ccc(OCCN3CCCC3)cc2)=C1c1ccccc1.Cl` was tested, and the ED100 was 10 mg/kg.
Work on `COc1ccc2c(c1)OC(C)(C)[C@@H](c1ccccc1)[C@@H]2c1ccc(OCCN2CCCC2)cc1` [LEVORMELOXIFENE] yielded an ED100 of 0.25 mg/kg.
In the case of `COc1ccc2c(c1)OC[C@H](c1ccccc1)[C@H]2c1ccc(OCCN2CCCC2)cc1` (relative stereo), the ED100 is reported as 0.25 mg/kg.
